Measured values reported in ChEMBL document CHEMBL1671838, “Discovery of MK-1220: A Macrocyclic Inhibitor of Hepatitis C Virus NS3/4A Protease with Improved Preclinical Plasma Exposure” (ACS Med Chem Lett, 2011).
One block for each compound: values may come before it.

Tests used:
[1] = Half life in Sprague-Dawley rat at 2 mg/kg, iv; type: ADME, organism-based; design: dose 2 mg/kg, route intravenous; details: in vivo
Outline: (§1)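 IV PK: 2 mg/kg dosed intravenously in DMSO to rat (n = 4) and dog (n = 2).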

[2] = Selectivity ratio Ki for HCV NS3/4A protease to Ki for trypsin
[3] = AUC in Sprague-Dawley rat at 5 mg/kg, po; type: ADME, organism-based; design: dose 5 mg/kg, route oral; details: plasma
Outline: (§2)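 Oral PK study: 5 mg/kg PO in 10% Tween. Rat n = 3, dog n = 2. Plasma exposure was measured in both species, and dog liver levels were measured at 2 h and 26 h after dosing.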

[4] = Selectivity ratio Ki for HCV NS3/4A protease to Ki for chymotrypsin
[5] = Cmax in Beagle dog at 5 mg/kg, po; type: ADME, organism-based, Canis lupus familiaris; design: dose 5 mg/kg, route oral; details: in vivo; outline: as §2
[6] = Half life in Beagle dog at 2 mg/kg, iv; type: ADME, organism-based, Canis lupus familiaris; design: dose 2 mg/kg, route intravenous; details: in vivo; outline: as §1
[7] = test system: Hepatitis C virus; experiment: Antiviral activity against HCV2a infected in human HuH7 cells assessed as inhibition of viral replication after 24 hrs in presence of 10% fetal bovine serum; type: functional, organism-based, Hepacivirus hominis; details: genotype 2a, Huh-7, 24 h
Outline: (§3)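 Cell-based HCV replicon assay giving IC50. Genotype 1b replicon run with 10% fetal bovine serum or with 50% normal human serum. Genotype 2a replicon run with 10% FBS.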

[8] = AUC in Sprague-Dawley rat plasma at 5 mg/kg, po after 4 hrs; type: ADME, organism-based; design: time < 4 hr, dose 5 mg/kg, route oral
Outline: (§4)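 Rat PK screen: 5 mg/kg given orally in PEG400, n = 2; plasma AUC calculated from a 4 h experiment, and liver concentration measured at 4 h after dosing.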

[9] = Inhibition of HCV NS3/4A protease expressed Escherichia coli after 1 hr by time-resolved fluorescence assay; design: species or system Hepacivirus hominis
Outline: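 Binding assay against genotype 1b HCV NS3/4A protease, read by time-resolved fluorescence; potency expressed as Ki.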

[10] = Bioavailability in Sprague-Dawley rat at 2 mg/kg, iv and 5 mg/kg, po; type: ADME, organism-based; details: in vivo
Outline: (§5)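 Bioavailability derived from IV dosing at 2 mg/kg in DMSO (rat n = 4, dog n = 2) and PO dosing at 5 mg/kg in 10% Tween (rat n = 3, dog n = 2).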

[11] = Clearance in Beagle dog at 2 mg/kg, iv; type: ADME, organism-based, Canis lupus familiaris; design: dose 2 mg/kg, route intravenous; details: in vivo; outline: as §1
[12] = Cmax in rhesus monkey at 5 mg/kg, po; type: ADME, organism-based, Macaca mulatta; design: dose 5 mg/kg, route oral; details: in vivo
Outline: (§6)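 Rhesus monkey oral PK: 5 mg/kg PO in 10% Tween, n = 2.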

[13] = Clearance in rhesus monkey at 1 mg/kg, iv; details: in vivo
[14] = Bioavailability in rhesus monkey at 1 mg/kg, iv and 5 mg/kg, po; details: in vivo
[15] = Drug level in Beagle dog liver at 5 mg/kg, po after 26 hrs; type: ADME, organism-based, Canis lupus familiaris; design: dose 5 mg/kg, route oral; details: read-out: Drug uptake
Outline: (§7)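 Single oral dose of 5 mg/kg in 10% Tween vehicle; n = 3 for rat and n = 2 for dog. Liver drug concentration was measured at 24 h in rat and at 26 h in dog.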

[16] = Drug level in Sprague-Dawley rat liver at 5 mg/kg, po after 4 hrs; type: ADME, organism-based; design: dose 5 mg/kg, route oral; details: read-out: Drug uptake; outline: as §4
[17] = test system: Hepatitis C virus; experiment: Antiviral activity against HCV1b con1 infected in human HuH7 cells assessed as inhibition of viral replication after 24 hrs in presence of 50% normal human serum; type: functional, organism-based, Hepacivirus hominis; details: Con1, Huh-7, 24 h; outline: as §3
[18] = Half life in rhesus monkey at 1 mg/kg, iv; details: in vivo
[19] = Drug level in Beagle dog liver at 5 mg/kg, po after 2 hrs; type: ADME, organism-based, Canis lupus familiaris; design: dose 5 mg/kg, route oral; details: read-out: Drug uptake; outline: as §2
[20] = AUC in Beagle dog at 5 mg/kg, po; type: ADME, organism-based, Canis lupus familiaris; design: dose 5 mg/kg, route oral; details: plasma; outline: as §2
[21] = Clearance in Sprague-Dawley rat at 2 mg/kg, iv; type: ADME, organism-based; design: dose 2 mg/kg, route intravenous; details: in vivo; outline: as §1
[22] = test system: Hepatitis C virus; experiment: Antiviral activity against HCV1b con1 infected in human HuH7 cells assessed as inhibition of viral replication after 24 hrs in presence of 10% fetal bovine serum; type: functional, organism-based, Hepacivirus hominis; details: Con1, Huh-7, 24 h; outline: as §3
[23] = Bioavailability in Beagle dog at 2 mg/kg, iv and 5 mg/kg, po; type: ADME, organism-based, Canis lupus familiaris; details: in vivo; outline: as §5
[24] = AUC in rhesus monkey at 5 mg/kg, po; type: ADME, organism-based, Macaca mulatta; design: dose 5 mg/kg, route oral; details: plasma; outline: as §6
[25] = Cmax in Sprague-Dawley rat at 5 mg/kg, po; type: ADME, organism-based; design: dose 5 mg/kg, route oral; details: in vivo; outline: as §2
[26] = Drug level in Sprague-Dawley rat liver at 5 mg/kg, po after 24 hrs; type: ADME, organism-based; design: dose 5 mg/kg, route oral; details: read-out: Drug uptake; outline: as §7

Compound: C=C[C@@H]1C[C@]1(NC(=O)[C@@H]1C[C@@H]2CN1C(=O)[C@H](C1CCCCC1)NC(=O)OCC(C)(C)CCCc1cc3c(nccc3cc1OC)O2)C(=O)NS(=O)(=O)C1CC1
half-life [1]: 5.7 h | Ratio Ki [2]: > 50000 | AUC [3]: 12100 nM·h | Ratio Ki [4]: > 50000 | Cmax [5]: 4 µM | half-life [6]: 2.5 h | IC50 [7]: 5 nM | AUC at 4 h [8]: 11800 nM·h | Ki [9]: 0.02 nM | bioavailability [10]: 37% | clearance [11]: 0.216 L/h/kg | Cmax [12]: 0.3 µM | clearance [13]: 0.498 L/h/kg | bioavailability [14]: 9% | concentration at 26 h [15]: 10.3 µM | concentration at 4 h [16]: 23 µM | IC50 [17]: 11 nM | half-life [18]: 1.3 h | concentration at 2 h [19]: 54 µM | AUC [20]: 12400 nM·h | clearance [21]: 0.204 L/h/kg | IC50 [22]: 4 nM | bioavailability [23]: 41% | AUC [24]: 1200 nM·h | Cmax [25]: 4.4 µM | concentration at 24 h [26]: 9.9 µM

Compound: C=C[C@@H]1C[C@]1(NC(=O)[C@@H]1C[C@@H]2CN1C(=O)[C@H](C1Cc3ccccc3C1)NC(=O)OCCC/C=C/c1ccc3ccnc(c3c1)O2)C(=O)NS(=O)(=O)C1CC1
AUC at 4 h [8]: 150 nM·h | Ki [9]: 0.07 nM | concentration at 4 h [16]: 4.5 µM | IC50 [17]: 20 nM | IC50 [22]: 5 nM

Compound: C=C[C@@H]1C[C@]1(NC(=O)[C@@H]1C[C@@H]2CN1C(=O)[C@H](C1CCOCC1)NC(=O)OCCC/C=C/c1ccc3ccnc(c3c1)O2)C(=O)NS(=O)(=O)C1CC1
AUC at 4 h [8]: 500 nM·h | Ki [9]: 0.07 nM | concentration at 4 h [16]: < 0.2 µM | IC50 [17]: 20 nM | IC50 [22]: 9 nM

Compound: C=C[C@@H]1C[C@]1(NC(=O)[C@@H]1C[C@@H]2CN1C(=O)[C@H](C(C)(C)C)NC(=O)OCCCCCc1cc(OCC)c3ccnc(c3c1)O2)C(=O)NS(=O)(=O)C1CC1
AUC at 4 h [8]: 6900 nM·h | Ki [9]: 0.37 nM | concentration at 4 h [16]: 15.2 µM | IC50 [17]: 500 nM | IC50 [22]: 6 nM

Compound: C=C[C@@H]1C[C@]1(NC(=O)[C@@H]1C[C@@H]2CN1C(=O)[C@H](C1CCCCC1)NC(=O)OCCCCCc1cc(OC)c3ccnc(c3c1)O2)C(=O)NS(=O)(=O)C1CC1
IC50 [7]: 6 nM | AUC at 4 h [8]: 2500 nM·h | Ki [9]: 0.05 nM | concentration at 4 h [16]: 13.2 µM | IC50 [17]: 60 nM | IC50 [22]: 3 nM

Compound: C=C[C@@H]1C[C@]1(NC(=O)[C@@H]1C[C@@H]2CN1C(=O)[C@H](C(C)(C)C)NC(=O)OCCC/C=C/c1ccc3ccnc(c3c1)O2)C(=O)NS(=O)(=O)C1CC1
AUC at 4 h [8]: 360 nM·h | Ki [9]: 0.04 nM | concentration at 4 h [16]: 18.6 µM | IC50 [17]: 14 nM | IC50 [22]: 4.5 nM

Compound: C=C[C@@H]1C[C@]1(NC(=O)[C@@H]1C[C@@H]2CN1C(=O)[C@H](C(C)(C)C)NC(=O)OCCCCCc1cc3c(nccc3cc1OC)O2)C(=O)NS(=O)(=O)C1CC1
AUC at 4 h [8]: 9600 nM·h | Ki [9]: 0.04 nM | concentration at 4 h [16]: 3 µM | IC50 [17]: 113 nM | IC50 [22]: 3 nM

The next compounds have a lower IC50 [22] than those just listed; values first:

IC50 [7]: 11 nM | AUC at 4 h [8]: 180 nM·h | concentration at 4 h [16]: 16 µM | IC50 [22]: 2 nM
Compound: C=C[C@@H]1C[C@]1(NC(=O)[C@@H]1C[C@@H]2CN1C(=O)[C@H](C1CCCC1)NC(=O)OCC(C)(C)CCCc1ccc3ccnc(c3c1)O2)C(=O)NS(=O)(=O)C1CC1
Ki [9]: 0.02 nM | IC50 [17]: 10 nM

AUC at 4 h [8]: 1400 nM·h | concentration at 4 h [16]: 24.5 µM | IC50 [22]: 2.3 nM
Compound: C=C[C@@H]1C[C@]1(NC(=O)[C@@H]1C[C@@H]2CN1C(=O)[C@H](C(C)(C)C)NC(=O)OCCCCCc1cc(I)c3ccnc(c3c1)O2)C(=O)NS(=O)(=O)C1CC1
Ki [9]: 0.03 nM | IC50 [17]: 56 nM

AUC at 4 h [8]: 1800 nM·h | concentration at 4 h [16]: 12.6 µM | IC50 [22]: 2 nM
Compound: C=C[C@@H]1C[C@]1(NC(=O)[C@@H]1C[C@@H]2CN1C(=O)[C@H](C(C)(C)C)NC(=O)OCCCCCc1cc(SC)c3ccnc(c3c1)O2)C(=O)NS(=O)(=O)C1CC1
Ki [9]: 0.03 nM | IC50 [17]: 34 nM

AUC at 4 h [8]: 280 nM·h | concentration at 4 h [16]: 5.8 µM | IC50 [22]: 2 nM
Compound: C=C[C@@H]1C[C@]1(NC(=O)[C@@H]1C[C@@H]2CN1C(=O)[C@H](C(C)(C)C)NC(=O)OCCCCCc1cc(Br)c3ccnc(c3c1)O2)C(=O)NS(=O)(=O)C1CC1
Ki [9]: 0.04 nM | IC50 [17]: 170 nM

AUC at 4 h [8]: 2100 nM·h | concentration at 4 h [16]: 12.5 µM | IC50 [22]: 2.5 nM
Compound: C=C[C@@H]1C[C@]1(NC(=O)[C@@H]1C[C@@H]2CN1C(=O)[C@H](C(C)(C)C)NC(=O)OCCCCCc1cc(CC)c3ccnc(c3c1)O2)C(=O)NS(=O)(=O)C1CC1
Ki [9]: 0.14 nM | IC50 [17]: 90 nM
